Results from ChEMBL document CHEMBL1154046, “Synthesis of some urea and thiourea derivatives of 3-phenyl/ethyl-2-thioxo-2,3-dihydrothiazolo[4,5-d]pyrimidine and their antagonistic effects on haloperidol-induced catalepsy and oxidative stress in mice” (2009).

Legend:
Assay type in all cases: functional
Details in all cases: route intraperitoneal, in the assay text read “ip” for “po”
[1] = tested on: Mus musculus; test: Inhibition of haloperidol-induced catalepsy in Swiss albino mouse assessed as time elapsed until release of forepaw from bar at 100 mg/kg, […] 30 min prior to haloperidol challenge measured after 60 mins by bar test
Method in brief: (§1)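 Adult male pathogen-free Swiss albino mice (18–25 g), n = 5 per group, each used once. Compounds at 100 mg/kg i.p. were given as a suspension in 0.5% gum acacia 30 min before haloperidol 5 mg/kg i.p. Forepaws were placed on a horizontal bar 9 cm high, and descent time was recorded every 30 min for 3 h. Testing ran at 23 ± 1 °C under 20 lux. Values are mean ± S.E.M.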

[2] = tested on: Mus musculus; test: Inhibition of haloperidol-induced catalepsy in Swiss albino mouse assessed as time elapsed until release of forepaw from bar at 100 mg/kg, […] 30 min prior to haloperidol challenge measured after 30 mins by bar test; method in brief: as §1
[3] = tested on: Mus musculus; test: Inhibition of haloperidol-induced catalepsy in Swiss albino mouse assessed as time elapsed until release of forepaw from bar at 100 mg/kg, […] 30 min prior to haloperidol challenge measured after 90 mins by bar test; method in brief: as §1
[4] = tested on: Mus musculus; test: Inhibition of haloperidol-induced catalepsy in Swiss albino mouse assessed as time elapsed until release of forepaw from bar at 100 mg/kg, […] 30 min prior to haloperidol challenge measured after 120 mins by bar test; method in brief: as §1
[5] = tested on: Mus musculus; test: Inhibition of haloperidol-induced catalepsy in Swiss albino mouse assessed as time elapsed until release of forepaw from bar at 100 mg/kg, […] 30 min prior to haloperidol challenge measured after 150 mins by bar test; method in brief: as §1
[6] = tested on: Mus musculus; test: Inhibition of haloperidol-induced catalepsy in Swiss albino mouse assessed as time elapsed until release of forepaw from bar at 100 mg/kg, […] 30 min prior to haloperidol challenge measured after 180 mins by bar test; method in brief: as §1
[7] = tested on: Mus musculus; test: Inhibition of haloperidol-induced catalepsy in Swiss albino mouse at 100 mg/kg, […] 30 min prior to haloperidol challenge by bar test relative to haloperidol control
Method in brief: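 Mice received compound at 100 mg/kg i.p. (in 0.5% gum acacia) 30 min before haloperidol 5 mg/kg i.p., n = 5. The bar test was run every 30 min over 3 h, and descent times were summed as CDT [3 h]. Haloperidol CDT minus vehicle CDT was set as 100% catalepsy, and % inhibition was calculated against it.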

SMILES	Catalepsy time (forepaw descent time) [1] [min]	descent time [2] [min]	catalepsy descent time [3] [min]	catalepsy descent time [4] [min]	Time to forepaw release from bar [5] [min]	Catalepsy duration (time to release forepaw from bar) [6] [min]	inhibition (INH) [7] [%]
CCn1c(=S)sc2c(NC(=O)Nc3ccc(F)cc3)ncnc21	1.65	1.1	1.88	3.07	3.12	3.95	55.1
CCn1c(=S)sc2c(NC(=O)Nc3ccccc3)ncnc21	2.03	0.817	2.12	2.4	2.22	3.32	47.8
O=[N+]([O-])c1ccc(NC(=S)Nc2ncnc3c2sc(=S)n3-c2ccccc2)cc1	1.88	0.967	2.18	2.45	2.68	2.65	47.5
O=C(Nc1ccc([N+](=O)[O-])cc1)Nc1ncnc2c1sc(=S)n2-c1ccccc1	1.32	0.883	1.98	2.08	3.18	3.93	49.7
S=C(Nc1ccccc1Cl)Nc1ncnc2c1sc(=S)n2-c1ccccc1	1.93	1.07	3.08	2.63	4.02	3.97	62.6
O=C(CCCN1CCC(O)(c2ccc(Cl)cc2)CC1)c1ccc(F)cc1 [HALOPERIDOL]	3.73	3.05	4.55	5	5	5	
CCn1c(=S)sc2c(NC(=O)Nc3ccc(OC)cc3)ncnc21	1.85	1.28	1.9	2.02	2.3	2.38	43.3
CCn1c(=S)sc2c(NC(=S)Nc3ccc(OC)cc3)ncnc21	0.717	0.433	1.53	1.9	2.1	2.23	32.3
S=C(Nc1ccc(Cl)cc1)Nc1ncnc2c1sc(=S)n2-c1ccccc1	2.45	0.967	2.55	2.8	3.48	4.47	62.6
O=C(Nc1ccc(F)cc1)Nc1ncnc2c1sc(=S)n2-c1ccccc1	1.9	1.42	1.92	2.63	2.55	3.8	52.9
CCn1c(=S)sc2c(NC(=O)Nc3ccccc3F)ncnc21	1.98	1.12	2.3	2.88	3.1	2.95	53.4
CCn1c(=S)sc2c(NC(=O)Nc3ccccc3[N+](=O)[O-])ncnc21	2.8	1.7	3.48	3.3	3.75	3.8	70.9
O=C(Nc1ccccc1[N+](=O)[O-])Nc1ncnc2c1sc(=S)n2-c1ccccc1	1.05	0.917	2.02	2.25	2.93	2.95	44.8
CCn1c(=S)sc2c(NC(=S)Nc3ccccc3)ncnc21	1.92	1.22	2.32	2.33	2.87	2.85	50.1
Fc1ccccc1NC(=S)Nc1ncnc2c1sc(=S)n2-c1ccccc1	1.65	1.3	2.37	2.67	3.47	4.28	58.8
COc1ccc(NC(=O)Nc2ncnc3c2sc(=S)n3-c2ccccc2)cc1	1.53	0.95	1.67	2.25	2.08	2.15	39
CCn1c(=S)sc2c(NC(=O)Nc3ccccc3Cl)ncnc21	2.3	2.12	2.18	2.62	3.27	3.15	58.4
O=C(Nc1ccc(Cl)cc1)Nc1ncnc2c1sc(=S)n2-c1ccccc1	2.95	1.27	2.32	3.42	3.43	4.03	65.3
CCn1c(=S)sc2c(NC(=O)Nc3ccc(Cl)cc3)ncnc21	2.88	1.07	2.72	2.53	3.77	4.12	64.1
COc1ccc(NC(=S)Nc2ncnc3c2sc(=S)n3-c2ccccc2)cc1	1.1	1.17	1.72	2.63	2.87	2.22	43.1
N[C@@H](Cc1ccc(O)c(O)c1)C(=O)O [LEVODOPA]	0.633	0.317	1.43	1.47	1.42	1.8	25.1
O=[N+]([O-])c1ccccc1NC(=S)Nc1ncnc2c1sc(=S)n2-c1ccccc1	1.15	0.7	1.15	1.55	3.9	3.87	45.4
O=C(Nc1ccccc1)Nc1ncnc2c1sc(=S)n2-c1ccccc1	2.13	0.75	1.63	2.23	3.33	3.25	49.5
O=C(Nc1ccccc1Cl)Nc1ncnc2c1sc(=S)n2-c1ccccc1	1.97	1.27	2.4	2.78	2.92	2.9	53
S=C(Nc1ccccc1)Nc1ncnc2c1sc(=S)n2-c1ccccc1	0.967	1.1	1.25	3.2	3.6	3.62	51
Fc1ccc(NC(=S)Nc2ncnc3c2sc(=S)n3-c2ccccc2)cc1	2.15	1.25	2.75	3.25	3.63	3.33	61.3
O=C(Nc1ccccc1F)Nc1ncnc2c1sc(=S)n2-c1ccccc1	2.1	1.38	2.77	2.35	2.53	2.63	51.2
CCn1c(=S)sc2c(NC(=O)Nc3ccc([N+](=O)[O-])cc3)ncnc21	2.33	1.67	3.23	3.53	3.5	3.85	68.1
